Data from ChEMBL document CHEMBL4396921, “Synthesis and Biological Activity of Peptide α-Ketoamide Derivatives as Proteasome Inhibitors” (ACS Med Chem Lett, 2019).
Each block holds one compound with its values, some of them ahead of it. Residues, ends and D or L forms follow the SMILES beside them. *: point of attachment. Cbz = O=C(OCc1ccccc1)*

Experiments:
HCT-116 [1] = assay: Antiproliferative activity against human HCT116 cells assessed as reduction in cell viability incubated for 72 hrs by MTT assay; format: functional, cell-based; details: HCT-116, 72 h
Outline: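 HCT116 human colorectal carcinoma cells exposed to compounds at 0.1–100 μM. IC50 for proliferation reported as mean ± SEM of three independent experiments.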

[2] = target: T1, Proteasome Macropain subunit MB1 (Homo sapiens, UniProt P28074); assay: Inhibition of 20S proteosome beta 5 purified from human HCT116 cells using Suc-LLVY-AMC as substrate incubated for 30 to 120 mins by fluorimetry
T1 sequence (P28074 whole entry): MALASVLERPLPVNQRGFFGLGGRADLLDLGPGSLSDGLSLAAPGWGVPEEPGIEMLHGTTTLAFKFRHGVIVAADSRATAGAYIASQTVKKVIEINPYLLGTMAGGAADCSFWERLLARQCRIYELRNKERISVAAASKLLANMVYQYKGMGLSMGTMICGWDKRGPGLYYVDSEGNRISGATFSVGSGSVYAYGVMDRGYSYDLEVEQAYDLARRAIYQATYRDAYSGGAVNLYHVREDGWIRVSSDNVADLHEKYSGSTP
Outline: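 Semipurified proteasomes were pretreated with compound at 0.01–100 μM in activity buffer. Fluorogenic AMC substrates were used: Z-LLE-AMC for PGPH (β1), Boc-LRR-AMC for T-L (β2) and Suc-LLVY-AMC for ChT-L (β5). IC50 reported as mean ± SEM of three independent experiments.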

Homo sapiens [3] = species: Homo sapiens; assay: Selectivity index, ratio of IC50 of 20S proteosome beta 5 purified from human HCT116 cells to IC50 of 20S proteosome beta 2 purified from human HCT116 cells
Homo sapiens [4] = species: Homo sapiens; assay: Selectivity index, ratio of IC50 of 20S proteosome beta 1 purified from human HCT116 cells to IC50 of 20S proteosome beta 2 purified from human HCT116 cells
HCT-116 [5] = assay: Induction of apoptosis in human HCT116 cells assessed as early apoptotic cells at 1 uM incubated for 72 hrs by annexin-V FITC and propidium iodide staining based flow cytometry relative to control; format: functional
Outline: (§1)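 HCT116 tumour cells cultured 48 or 72 h with or without compound at 1 μM. Cells were stained with Annexin V and propidium iodide. Annexin V+/PI− was scored as early apoptotic and Annexin V+/PI+ as late apoptotic. Percentages of cells were read from dot plots, with three experiments run.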

HCT-116 [6] = assay: Induction of apoptosis in human HCT116 cells assessed as late apoptotic cells at 1 uM incubated for 48 hrs by annexin-V FITC and propidium iodide staining based flow cytometry relative to control; format: functional; outline: as §1
HCT-116 [7] = assay: Induction of apoptosis in human HCT116 cells assessed as early apoptotic cells at 1 uM incubated for 48 hrs by annexin-V FITC and propidium iodide staining based flow cytometry relative to control; format: functional; outline: as §1
HCT-116 [8] = assay: Induction of apoptosis in human HCT116 cells assessed as necrotic cells at 1 uM incubated for 72 hrs by annexin-V FITC and propidium iodide staining based flow cytometry relative to control; format: functional; outline: as §1
HCT-116 [9] = assay: Induction of apoptosis in human HCT116 cells assessed as necrotic cells at 1 uM incubated for 48 hrs by annexin-V FITC and propidium iodide staining based flow cytometry relative to control; format: functional; outline: as §1
Homo sapiens [10] = species: Homo sapiens; assay: Selectivity ratio of IC50 of 20S proteosome beta 2 purified from human HCT116 cells to IC50 of 20S proteosome beta 5 purified from human HCT116 cells
Homo sapiens [11] = species: Homo sapiens; assay: Selectivity ratio of IC50 of 20S proteosome beta 1 purified from human HCT116 cells to IC50 of 20S proteosome beta 5 purified from human HCT116 cells
HCT-116 [12] = assay: Induction of apoptosis in human HCT116 cells assessed as viable cells at 1 uM incubated for 72 hrs by annexin-V FITC and propidium iodide staining based flow cytometry relative to control; format: functional; details: HCT-116, 72 h, read-out: Activity; outline: as §1
HCT-116 [13] = assay: Induction of apoptosis in human HCT116 cells assessed as viable cells at 1 uM incubated for 48 hrs by annexin-V FITC and propidium iodide staining based flow cytometry relative to control; format: functional; details: HCT-116, 48 h, read-out: Activity; outline: as §1
HCT-116 [14] = assay: Induction of apoptosis in human HCT116 cells assessed as late apoptotic cells at 1 uM incubated for 72 hrs by annexin-V FITC and propidium iodide staining based flow cytometry relative to control; format: functional; outline: as §1

IC50 (HCT-116 [1]): > 100 µM | IC50 [2]: 12.4 µM
Structure (SMILES): CC(C)C[C@H](NC(=O)OCc1ccccc1)C(=O)N[C@@H](Cc1ccc(O)cc1)C(=O)C(=O)NCc1ccccc1

IC50 [2]: > 100 µM
Structure (SMILES): CC(C)C[C@H](NC(=O)OCc1ccccc1)C(=O)N[C@@H](CC(C)C)C(=O)N[C@@H](CC(C)C)C(O)C(=O)N1CCOCC1 (stereo not given in full)

IC50 [2]: > 100 µM
Structure (SMILES): CC(C)C[C@H](NC(=O)OCc1ccccc1)C(=O)N[C@@H](CC(N)=O)C(O)C(=O)NCc1ccccc1 (stereo not given in full)

IC50 [2]: > 100 µM
Structure (SMILES): CC(C)C[C@H](NC(=O)OCc1ccccc1)C(=O)N[C@@H](Cc1ccccc1)C(O)C(=O)NCc1ccccc1 (stereo not given in full)

IC50 [2]: 51.1 µM
Structure (SMILES): CC(C)C[C@H](NC(=O)OCc1ccccc1)C(=O)N[C@@H](Cc1ccccc1)C(=O)C(=O)NCc1ccccc1

IC50 [2]: 82.1 µM
Structure (SMILES): CC(C)C[C@H](NC(=O)OCc1ccccc1)C(=O)N[C@@H](C(C)C)C(O)C(=O)NCc1ccccc1 (stereo not given in full)

Ratio IC50 (Homo sapiens [3]): 30 | IC50 [2]: 63.3 µM | Ratio IC50 (Homo sapiens [4]): 7
Structure (SMILES): CC(C)C[C@H](NC(=O)OCc1ccccc1)C(=O)N[C@H](C(=O)C(=O)NCc1ccccc1)C(C)C

IC50 [2]: > 100 µM
Structure (SMILES): CC(C)CNC(=O)C(O)[C@H](CC(C)C)NC(=O)[C@H](CC(C)C)NC(=O)[C@H](CC(C)C)NC(=O)OCc1ccccc1 (stereo not given in full)

IC50 [2]: > 100 µM
Structure (SMILES): CC(C)C[C@H](NC(=O)OCc1ccccc1)C(=O)N[C@@H](CC(C)C)C(=O)N[C@@H](CC(C)C)C(O)C(=O)N1CCc2ccccc2C1 (stereo not given in full)

IC50 (HCT-116 [1]): 0.93 µM | IC50 [2]: 0.056 µM
Structure (SMILES): CC(C)C[C@H](NC(=O)OCc1ccccc1)C(=O)N[C@@H](CC(C)C)C(=O)N[C@@H](CC(C)C)C(=O)C(=O)NCc1ccc(F)cc1

IC50 (HCT-116 [1]): < 0.1 µM | IC50 [2]: 0.007 µM | Ratio IC50 (Homo sapiens [10]): > 14200 | Ratio IC50 (Homo sapiens [11]): 8200
Structure (SMILES): CC(C)C[C@H](NC(=O)OCc1ccccc1)C(=O)N[C@@H](CC(C)C)C(=O)N[C@@H](CC(C)C)C(=O)C(=O)Nc1cccc2ccccc12
Activity (HCT-116 [5]): 11.3% | Activity (HCT-116 [6]): 29.5% | Activity (HCT-116 [7]): 22.6% | Activity (HCT-116 [8]): 2.29% | Activity (HCT-116 [9]): 2.77% | viability at 1 µM (HCT-116 [12]): 27.1% | viability at 1 µM (HCT-116 [13]): 45.1% | Activity (HCT-116 [14]): 59.4%

IC50 [2]: > 100 µM
Structure (SMILES): CC(C)C[C@H](NC(=O)OCc1ccccc1)C(=O)N[C@@H](CC(C)C)C(=O)N[C@@H](CC(C)C)C(O)C(=O)NCc1ccc(F)cc1 (stereo not given in full)

IC50 [2]: > 100 µM
Structure (SMILES): CC(C)C[C@H](NC(=O)OCc1ccccc1)C(=O)N[C@@H](CC(N)=O)C(=O)C(=O)NCc1ccccc1

IC50 [2]: 8.1 µM
Structure (SMILES): CC(C)C[C@H](NC(=O)OCc1ccccc1)C(=O)N[C@@H](CC(C)C)C(=O)N[C@@H](CC(C)C)C(O)C(=O)Nc1cccc2ccccc12 (stereo not given in full)

IC50 (HCT-116 [1]): 0.82 µM
Structure (SMILES): CC(C)C[C@@H](C=O)NC(=O)[C@H](CC(C)C)NC(=O)[C@H](CC(C)C)NC(=O)OCc1ccccc1 [MG-132] (Cbz-Leu-Leu-Leu-aldehyde)

IC50 [2]: 0.48 µM
Structure (SMILES): CC(C)C[C@H](NC(=O)OCc1ccccc1)C(=O)N[C@@H](CC(C)C)C(=O)N[C@@H](CC(C)C)C(=O)C(=O)N1CCOCC1

IC50 (HCT-116 [1]): 8.6 µM | IC50 [2]: 0.92 µM
Structure (SMILES): CC(C)C[C@H](NC(=O)OCc1ccccc1)C(=O)N[C@@H](CC(C)C)C(=O)C(=O)NCc1ccccc1

IC50 [2]: 50.2 µM
Structure (SMILES): CC(C)C[C@H](NC(=O)OCc1ccccc1)C(=O)N[C@@H](CC(C)C)C(O)C(=O)NCc1ccccc1 (stereo not given in full)

IC50 [2]: > 100 µM
Structure (SMILES): CC(C)C[C@H](NC(=O)OCc1ccccc1)C(=O)N[C@@H](Cc1cccc2ccccc12)C(O)C(=O)NCc1ccccc1 (stereo not given in full)

IC50 (HCT-116 [1]): 0.78 µM | IC50 [2]: 0.014 µM
Structure (SMILES): CC(C)C[C@H](NC(=O)OCc1ccccc1)C(=O)N[C@@H](CC(C)C)C(=O)N[C@@H](CC(C)C)C(=O)C(=O)NCc1ccccc1

IC50 [2]: 70.4 µM
Structure (SMILES): CC(C)C[C@H](NC(=O)OCc1ccccc1)C(=O)N[C@@H](Cc1ccc(O)cc1)C(O)C(=O)NCc1ccccc1 (stereo not given in full)

IC50 [2]: 0.53 µM
Structure (SMILES): CC(C)C[C@H](NC(=O)OCc1ccccc1)C(=O)N[C@@H](CC(C)C)C(=O)N[C@@H](CC(C)C)C(O)C(=O)NCc1ccccc1 (stereo not given in full)

IC50 (HCT-116 [1]): 0.81 µM | IC50 [2]: 0.012 µM
Structure (SMILES): CC(C)CNC(=O)C(=O)[C@H](CC(C)C)NC(=O)[C@H](CC(C)C)NC(=O)[C@H](CC(C)C)NC(=O)OCc1ccccc1
Activity (HCT-116 [5]): 10.5% | Activity (HCT-116 [6]): 22.3% | Activity (HCT-116 [7]): 20.7% | Activity (HCT-116 [8]): 1.91% | Activity (HCT-116 [9]): 1.53% | viability at 1 µM (HCT-116 [12]): 48.8% | viability at 1 µM (HCT-116 [13]): 55.4% | Activity (HCT-116 [14]): 38.8%

IC50 [2]: 0.77 µM
Structure (SMILES): CC(C)C[C@H](NC(=O)OCc1ccccc1)C(=O)N[C@@H](CC(C)C)C(=O)N[C@@H](CC(C)C)C(=O)C(=O)N1CCc2ccccc2C1
